Km data for four compounds are collected here from PMC11751479 (Nature Communications, 2025).

A word on the Km: it is the substrate concentration at which the rate is half of its maximum.

Common to all, as to experiment: HPLC assay, Michaelis-Menten regression
Holding throughout (type): biochemical, Cistanche tubulosa

The subject of one test is CtUGT73EV1. The following applies: UDP-glucose donor; optimal conditions (supplement).
The next test concerns CtUGT85AF12. To be noted: read-out: apparent KM; UDP-glucose donor; optimal conditions (supplement). The essentials:
(§1)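 Recombinant enzyme is expressed in E. coli and purified. Kinetic reactions follow supplementary methods. They are stopped with a double volume of methanol and centrifuged at 12,000 × g for 30 min, and the supernatant is analysed by HPLC. Kinetic constants come from nonlinear Michaelis-Menten regression.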

In a further test the test system is CtUGT85A191. The following applies: read-out: apparent KM; UDP-glucose donor; optimal conditions (supplement). In short, it runs like this:
as §1

The next test has as its system CtUGT79G13. To be noted: UDP-rhamnose donor; optimal conditions (supplement).

Regarding `C[C@@H]1O[C@@H](O[C@@H]2[C@@H](O)[C@H](OCCc3ccc(O)c(O)c3)O[C@H](CO)[C@H]2OC(=O)/C=C/c2ccc(O)c(O)c2)[C@H](O)[C@H](O)[C@H]1O` [compound 20, acteoside], the Michaelis-Menten constant (Km) with CtUGT73EV1 was 135 ± 24.1 µM.
In the case of `OCCc1ccc(O)cc1` [compound 9, tyrosol], the values for the Km with CtUGT85AF12 and in the test on CtUGT85A191 were 9.92 ± 2.2 µM and 138 ± 22.7 µM, respectively.
On to `OCCc1ccc(O)c(O)c1` [compound 10, hydroxytyrosol], for which the Km turned out to be 75.7 ± 12 µM in the test with CtUGT85AF12 and 288 ± 36.8 µM in the test on CtUGT85A191.
Take `O=C(/C=C/c1ccc(O)c(O)c1)O[C@H]1[C@H](O)[C@@H](O)[C@H](OCCc2ccc(O)c(O)c2)O[C@@H]1CO` [compound 18, calA]: the Km in the test with CtUGT79G13 was found to be 77.8 ± 6.1 µM.
